Source: PubChem
This is a sample that favours compounds with a hit; in the whole collection about 2.2% have one here.
DYRK1A inh: inhibitors of rat Dyrk1A kinase | ADP-Glo luminescence, NFATc1 peptide | actives 0.43% (n = 310,000) | Q63470 | inhibition, % at 12.5 µM; in the data active means inhibition above about 50%;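 further: plate controls were vehicle with enzyme for no effect and no enzyme for full effect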
Rtt109 Vps75: C. albicans Rtt109 histone acetyltransferase inhibition; Q5AAJ8; purified Rtt109/Vps75, ThioGlo CoA-SH fluorescence, 4 h; inhibition, % at 34.9 µM; actives 0.16% (n = 330,000); AID 540336;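 active means inhibition of at least 50% in every replicate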
dFosB act-1: enhances mouse delta FosB homodimer DNA binding; P13346; purified delta FosB, TAMRA-CDK5 oligo fluorescence polarization; percent of positive-control signal above neutral wells; activation, % at 25 µM; actives 0.99% (n = 340,000);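 active means mean activation above about 17%, with every replicate also reaching it, limit read from the data, passing the limit was not always enough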
CDK5 p35 inh: CDK5/p35 (human) kinase inhibition. actives 0.01% (n = 330,000). AID 488839. Q00535+Q15078. inhibition, % at 10 µM. Recombinant CDK5/p35, ADP-Glo luminescence, 60 min;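 active means highest replicate inhibition of at least 50% and at least 75% of replicates reaching 50%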;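 further: plate controls were DMSO neutral control for no effect and GW8510 at 10 µM for full effect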
Target sequence (Q00535 whole entry, looked up): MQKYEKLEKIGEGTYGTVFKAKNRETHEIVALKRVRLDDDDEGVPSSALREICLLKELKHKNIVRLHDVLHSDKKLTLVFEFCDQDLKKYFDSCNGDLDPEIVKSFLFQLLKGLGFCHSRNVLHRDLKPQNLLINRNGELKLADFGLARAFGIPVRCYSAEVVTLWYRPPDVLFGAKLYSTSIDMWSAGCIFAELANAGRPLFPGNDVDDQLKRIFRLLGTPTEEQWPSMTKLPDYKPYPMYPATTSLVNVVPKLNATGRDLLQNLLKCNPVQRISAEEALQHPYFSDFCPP
Target sequence (Q15078 whole entry, looked up): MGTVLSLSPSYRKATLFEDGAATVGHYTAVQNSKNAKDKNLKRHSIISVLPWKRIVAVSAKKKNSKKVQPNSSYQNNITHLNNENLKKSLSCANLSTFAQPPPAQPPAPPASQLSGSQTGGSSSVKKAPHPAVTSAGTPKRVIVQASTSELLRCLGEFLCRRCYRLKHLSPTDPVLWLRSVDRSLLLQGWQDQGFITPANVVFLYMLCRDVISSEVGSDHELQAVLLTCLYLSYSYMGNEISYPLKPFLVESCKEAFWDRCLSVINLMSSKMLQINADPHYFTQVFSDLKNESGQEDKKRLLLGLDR
CAL PDZ FP-1: blocks peptide binding to the human CAL PDZ domain | Q9HD26 | purified CAL PDZ, TMR-peptide fluorescence polarization, 1 h | inhibition, % at 24.9 µM | actives 0.92% (n = 300,000);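 active means mean inhibition of at least 30% with at least half of replicates also reaching 30%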;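 further: 0% = DMSO neutral control and 100% = excess unlabeled competitor peptide PRC23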
CAL PDZ FP-2: human CAL PDZ-peptide interaction inhibition; inhibition, % at 20 µM; purified CAL PDZ, TMR-peptide fluorescence polarization, 1 h; Q9HD26; actives 0.02% (n = 330,000);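 active means highest replicate inhibition of at least 40%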;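 further: plate controls were DMSO neutral control wells for no effect and unlabeled competitor peptide control wells for full effect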
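Control set: unlabelled peptide and DMSO controls / Material: purified CerCALP PDZ construct / Timing: 1 h incubation at room temperature before polarization reading / Doses: 20 µM, one dose / Detection: fluorescence polarization (mP)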
dFosB act-2: activators of mouse delta FosB homodimer DNA binding; activation, % at 24.9 µM; 2,400 tested, under 10 active; AID 588690; shares compounds with dFosB act-1; purified delta FosB, TAMRA-CDK5 oligo fluorescence polarization; normalised: neutral wells 0, positive control 100;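 active means highest replicate activation at or above 34% and every replicate reaching that threshold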;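 further: higher polarization means more probe DNA bound by delta FosB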
ADP-Glo artifact: counter-screen for Dyrk1A inhibitors: ADP-Glo luciferase artifacts; shares compounds with DYRK1A inh; ADP-Glo luciferase artifact assay, no Dyrk1A, luminescence; AC50, µM (series often up to 12 µM), without a hit: at the top dose activity change, negative = inhibition; 1,300 tested, under 10 active; AID 588348;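 active means fitted half-maximal dose AC50 no more than ten times the top valid tested dose, with luminescence dropping as dose rises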
An asterisk follows results filed as active.

For O=C1NC(=O)N(c2ccccc2)C(=O)/C1=C/c1ccc(Sc2ccccc2)o1 the results were DYRK1A inh -1, Rtt109 Vps75 6, dFosB act-1 -10, CDK5 p35 inh 0 and CAL PDZ FP-1 -3.
`COc1ccc2c3c([nH]c2c1)C(C)=NCC3` gave DYRK1A inh 86*, Rtt109 Vps75 6, dFosB act-1 14, CDK5 p35 inh 1, CAL PDZ FP-1 -3, CAL PDZ FP-2 5 and ADP-Glo artifact 9%.
CN(C)CCN(C(=O)COc1ccc(Cl)cc1)c1nc2cc3c(cc2s1)OCO3 was read as DYRK1A inh 3, Rtt109 Vps75 13, dFosB act-1 24*, CDK5 p35 inh 1, CAL PDZ FP-1 3, CAL PDZ FP-2 0 and dFosB act-2 -1.
CSc1nc2ccccc2c(=O)n1-c1cccnc1 was read as DYRK1A inh 0, Rtt109 Vps75 4, dFosB act-1 4, CDK5 p35 inh -1, CAL PDZ FP-1 79* and CAL PDZ FP-2 0.
Cc1nn(Cc2ccccc2Cl)c(C)c1C(=O)OCC(=O)N1CC(C)OC(C)C1 (stereo unspecified) was read as DYRK1A inh -1, Rtt109 Vps75 1, dFosB act-1 -2, CDK5 p35 inh -2, CAL PDZ FP-1 -6 and CAL PDZ FP-2 -1.
For O=c1[nH]c(=S)[nH]c(O)c1N=Nc1ccc(SC(F)F)cc1 the results were DYRK1A inh -9, Rtt109 Vps75 -3, dFosB act-1 0, CDK5 p35 inh 1, CAL PDZ FP-1 0 and CAL PDZ FP-2 -1.
For O=S(=O)(c1ccc(Cl)cc1)N1CC1c1ccccc1 (stereo unspecified) the results were DYRK1A inh 3, Rtt109 Vps75 1, dFosB act-1 4, CDK5 p35 inh 0, CAL PDZ FP-1 -3 and CAL PDZ FP-2 -1.
For CNC1(c2ccc(F)cc2)CCCCC1 the results were Rtt109 Vps75 -3, dFosB act-1 2, CDK5 p35 inh 1, CAL PDZ FP-1 -4 and CAL PDZ FP-2 0.
`O=c1[nH]c(=O)n(-c2ccccc2)c(O)c1/C=C1/C(c2ccccc2)=Nc2ccccc21` gave DYRK1A inh 61*, Rtt109 Vps75 -19, dFosB act-1 -13, CDK5 p35 inh 1, CAL PDZ FP-1 -1, CAL PDZ FP-2 0 and ADP-Glo artifact 7%.
`Cc1c(C)c2ccc(OCC(=O)N3C[C@H]4C[C@@H](C3)c3cccc(=O)n3C4)cc2oc1=O` gave DYRK1A inh 9, Rtt109 Vps75 0, dFosB act-1 -10, CDK5 p35 inh 0, CAL PDZ FP-1 -2 and CAL PDZ FP-2 1.
`COc1ccc(/C=C2\C(=O)NC(=O)N(Cc3ccccc3)C2=O)c(OC)c1OC` gave DYRK1A inh -9, Rtt109 Vps75 22, dFosB act-1 -9, CDK5 p35 inh 0, CAL PDZ FP-1 -3 and CAL PDZ FP-2 -2.
`CCn1nc(-c2cccs2)nc2c(=O)n(C)c(=O)nc1-2` gave DYRK1A inh 63*, Rtt109 Vps75 2, dFosB act-1 -28, CDK5 p35 inh 5, CAL PDZ FP-1 -2 and CAL PDZ FP-2 -2.
`N#C/C(=C\c1ccc(O)cc1)C(=O)O` (tested in a mixture with another compound) gave DYRK1A inh 79*, Rtt109 Vps75 -1, dFosB act-1 1, CDK5 p35 inh 0, CAL PDZ FP-1 -2, CAL PDZ FP-2 0 and ADP-Glo artifact 8%.
COc1cc2c(cc1OC)-c1c(OC)c(OC)cc3c1C(C2)N(C)CC3 (stereo unspecified) was read as DYRK1A inh 15, Rtt109 Vps75 -3, dFosB act-1 -8, CDK5 p35 inh -1, CAL PDZ FP-1 -2 and CAL PDZ FP-2 0.
For CC1=NCCc2c1[nH]c1cc(O)ccc21 the results were DYRK1A inh 79*, Rtt109 Vps75 inactive, dFosB act-1 9, CDK5 p35 inh 1, CAL PDZ FP-1 4, CAL PDZ FP-2 0 and ADP-Glo artifact 10%.
`OCC1CO1` (stereo unspecified) gave Rtt109 Vps75 4, dFosB act-1 1, CDK5 p35 inh 0, CAL PDZ FP-1 -2 and CAL PDZ FP-2 0.
Screening CCn1nc(/C=C/c2ccccc2)nc2c(=O)n(C)c(=O)nc1-2 returned DYRK1A inh 50*, Rtt109 Vps75 2, dFosB act-1 -10, CDK5 p35 inh 3, CAL PDZ FP-1 -1, CAL PDZ FP-2 0 and ADP-Glo artifact 4%.
Screening COc1cc2c(cc1OC)-c1c3c(cc4c1[C@@H](C2)N(C)CC4)OCO3 returned DYRK1A inh 66*, Rtt109 Vps75 11, dFosB act-1 11, CDK5 p35 inh 1, CAL PDZ FP-1 0, CAL PDZ FP-2 1 and ADP-Glo artifact 10%.
Screening N#CC(C#N)=Cc1ccc(N2CCOCC2)cc1 returned DYRK1A inh -11, Rtt109 Vps75 3, dFosB act-1 1, CDK5 p35 inh -3, CAL PDZ FP-1 -3 and CAL PDZ FP-2 -2.
COC(=O)C1=C(c2ccc(F)cc2OCc2ccccc2)C[C@@H]2CC[C@H]1N2C(=O)NC1CC1 was read as DYRK1A inh 55*, Rtt109 Vps75 6, dFosB act-1 -1, CDK5 p35 inh 0, CAL PDZ FP-1 2, CAL PDZ FP-2 0 and ADP-Glo artifact 10%.
For COc1cc(OC)c(OC)cc1/C=C1\C(=O)NC(=O)N(Cc2ccccc2)C1=O the results were DYRK1A inh 0, Rtt109 Vps75 9, dFosB act-1 -6, CDK5 p35 inh -6, CAL PDZ FP-1 67* and CAL PDZ FP-2 0.
`NC(=S)c1cn(C2OC(CO)C(O)C2O)c2ncnc(N)c12` (stereo unspecified) gave DYRK1A inh 95*, Rtt109 Vps75 -1, dFosB act-1 -3, CDK5 p35 inh 0, CAL PDZ FP-1 -4, CAL PDZ FP-2 -1 and ADP-Glo artifact 7%.
`ClCCOCCCl` gave Rtt109 Vps75 1, dFosB act-1 -1, CDK5 p35 inh -1, CAL PDZ FP-1 2 and CAL PDZ FP-2 -1.
COc1cc(OC)c(OC)cc1/C=C1/C(=O)NC(=O)N(Cc2ccccc2)C1=O was read as DYRK1A inh 3, Rtt109 Vps75 -4, dFosB act-1 -13, CDK5 p35 inh -4 and CAL PDZ FP-2 1.
